Test [1] addresses Serine/threonine-protein kinase pim-2 (Homo sapiens) (UniProt Q9P1W9). Kind of test: Inhibition of Pim-2 at 1 uM; values are per cent of control.
The target in test [2] is High affinity nerve growth factor receptor (Homo sapiens) (UniProt P04629). The experiment in a line: Inhibition of TrkA at 1 uM; values are per cent of control.
For test [3], the target named is T1, Dual specificity mitogen-activated protein kinase kinase 7 (Homo sapiens) (UniProt O14733).
T1 sequence (whole entry): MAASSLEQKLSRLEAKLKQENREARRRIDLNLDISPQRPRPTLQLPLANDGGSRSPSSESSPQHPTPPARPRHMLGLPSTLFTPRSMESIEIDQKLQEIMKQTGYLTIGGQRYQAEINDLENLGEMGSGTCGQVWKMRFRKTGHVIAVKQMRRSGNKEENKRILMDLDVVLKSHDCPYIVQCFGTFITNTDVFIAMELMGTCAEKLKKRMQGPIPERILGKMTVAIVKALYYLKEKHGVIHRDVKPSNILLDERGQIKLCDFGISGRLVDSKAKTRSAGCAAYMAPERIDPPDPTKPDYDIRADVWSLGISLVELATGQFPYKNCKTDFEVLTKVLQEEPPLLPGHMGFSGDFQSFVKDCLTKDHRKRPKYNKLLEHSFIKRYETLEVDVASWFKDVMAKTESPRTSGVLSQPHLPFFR
The experiment in a line: Inhibition of MKK7beta at 0.1 uM; values are per cent of control.

Test [4] deals with T2, Activin receptor type-1B (Homo sapiens) (UniProt P36896).
T2 sequence (whole entry): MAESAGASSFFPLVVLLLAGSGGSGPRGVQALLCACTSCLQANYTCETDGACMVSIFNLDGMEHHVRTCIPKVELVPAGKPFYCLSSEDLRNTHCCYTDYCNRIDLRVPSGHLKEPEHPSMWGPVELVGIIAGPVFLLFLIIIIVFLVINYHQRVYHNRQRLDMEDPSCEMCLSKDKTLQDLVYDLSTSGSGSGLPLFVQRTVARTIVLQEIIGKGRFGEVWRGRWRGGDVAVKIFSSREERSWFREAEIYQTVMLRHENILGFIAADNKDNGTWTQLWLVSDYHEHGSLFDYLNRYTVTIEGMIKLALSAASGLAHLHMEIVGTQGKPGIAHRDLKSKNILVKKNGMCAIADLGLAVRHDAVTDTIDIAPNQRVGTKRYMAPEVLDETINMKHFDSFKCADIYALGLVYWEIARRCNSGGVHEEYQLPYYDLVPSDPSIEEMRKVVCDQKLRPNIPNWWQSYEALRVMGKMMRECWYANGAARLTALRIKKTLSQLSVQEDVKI
The experiment in a line: Inhibition of ALK4 at 0.1 uM; values are per cent of control.

The target in test [5] is RAC-alpha serine/threonine-protein kinase (Homo sapiens) (UniProt P31749). The experiment in a line: Inhibition of PKBalpha at 0.1 uM; values are per cent of control.
Test [6] deals with Interleukin-1 receptor-associated kinase 1 (Homo sapiens) (UniProt P51617). Kind of test: Inhibition of IRAK1 at 0.1 uM; values are per cent of control.
Test [7] concerns the target T3, Tyrosine-protein kinase JAK3 (Homo sapiens) (UniProt P52333).
T3 sequence (whole entry): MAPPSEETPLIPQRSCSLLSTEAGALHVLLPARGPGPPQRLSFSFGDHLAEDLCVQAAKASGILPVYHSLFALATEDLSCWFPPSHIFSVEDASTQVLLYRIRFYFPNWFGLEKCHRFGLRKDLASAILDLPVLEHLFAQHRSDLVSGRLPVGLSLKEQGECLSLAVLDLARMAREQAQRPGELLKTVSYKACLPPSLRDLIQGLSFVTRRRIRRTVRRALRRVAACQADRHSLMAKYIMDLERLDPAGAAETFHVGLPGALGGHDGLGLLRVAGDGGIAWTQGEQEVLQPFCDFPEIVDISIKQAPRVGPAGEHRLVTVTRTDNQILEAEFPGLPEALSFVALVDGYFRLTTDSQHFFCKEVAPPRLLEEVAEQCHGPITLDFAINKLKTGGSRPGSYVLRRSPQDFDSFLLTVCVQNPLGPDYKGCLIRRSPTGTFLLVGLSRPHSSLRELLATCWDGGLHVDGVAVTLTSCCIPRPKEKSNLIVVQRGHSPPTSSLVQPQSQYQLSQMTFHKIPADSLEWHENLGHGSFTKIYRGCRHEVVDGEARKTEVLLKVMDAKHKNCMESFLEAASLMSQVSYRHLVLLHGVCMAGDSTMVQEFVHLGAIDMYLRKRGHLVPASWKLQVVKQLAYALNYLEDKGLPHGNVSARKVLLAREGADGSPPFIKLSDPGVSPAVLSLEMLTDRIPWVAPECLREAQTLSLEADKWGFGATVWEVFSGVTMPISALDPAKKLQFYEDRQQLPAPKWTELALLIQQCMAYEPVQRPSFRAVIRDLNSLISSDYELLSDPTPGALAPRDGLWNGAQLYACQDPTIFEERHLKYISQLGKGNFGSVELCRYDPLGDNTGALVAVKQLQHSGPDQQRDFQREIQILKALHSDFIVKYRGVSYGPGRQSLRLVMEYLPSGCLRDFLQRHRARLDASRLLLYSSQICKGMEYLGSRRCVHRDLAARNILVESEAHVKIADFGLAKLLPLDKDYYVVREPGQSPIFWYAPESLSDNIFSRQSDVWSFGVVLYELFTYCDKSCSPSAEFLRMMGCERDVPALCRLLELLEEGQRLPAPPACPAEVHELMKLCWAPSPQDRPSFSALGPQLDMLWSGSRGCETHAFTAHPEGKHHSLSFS
The experiment in a line: Inhibition of JAK3 at 1 uM. In a few lines: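 Each selected inhibitor was tested at two concentrations, 0.1 and 1.0 micromolar. Values are reported as inhibition at each concentration.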

Test [8] deals with Cyclin-dependent kinase 7/ cyclin H (Homo sapiens) (UniProt P51946+P50613). Kind of test: Inhibition of CDK7/cyclin H/MAT1 at 1 uM; values are per cent of control.
The target of test [9] is Ribosomal protein S6 kinase beta-1 (Homo sapiens) (UniProt P23443). Kind of test: Inhibition of p70S6K at 0.1 uM; values are per cent of control.
Test [10] deals with Myosin light chain kinase, smooth muscle (Homo sapiens) (UniProt Q15746). Kind of test: Inhibition of MLCK at 0.1 uM; values are per cent of control.
The target of test [11] is Serine/threonine-protein kinase SIK1 (Homo sapiens) (UniProt P57059). The experiment in a line: Inhibition of SIK at 1 uM.
Test [12] deals with Protein kinase C theta type (Homo sapiens) (UniProt Q04759). Kind of test: Inhibition of PKCtheta at 1 uM; values are per cent of control.
The target in test [13] is Protein kinase C alpha type (Homo sapiens) (UniProt P17252). The experiment in a line: Inhibition of PKCalpha at 0.1 uM; values are per cent of control.

The structures appear in SMILES notation.

The record followed here is ChEMBL document CHEMBL1681705, “Optimisation of ITK inhibitors through successive iterative design cycles” (Bioorg Med Chem Lett, 2011).

Chain of Myosin light chain kinase, smooth muscle (Homo sapiens) (Q15746 whole entry): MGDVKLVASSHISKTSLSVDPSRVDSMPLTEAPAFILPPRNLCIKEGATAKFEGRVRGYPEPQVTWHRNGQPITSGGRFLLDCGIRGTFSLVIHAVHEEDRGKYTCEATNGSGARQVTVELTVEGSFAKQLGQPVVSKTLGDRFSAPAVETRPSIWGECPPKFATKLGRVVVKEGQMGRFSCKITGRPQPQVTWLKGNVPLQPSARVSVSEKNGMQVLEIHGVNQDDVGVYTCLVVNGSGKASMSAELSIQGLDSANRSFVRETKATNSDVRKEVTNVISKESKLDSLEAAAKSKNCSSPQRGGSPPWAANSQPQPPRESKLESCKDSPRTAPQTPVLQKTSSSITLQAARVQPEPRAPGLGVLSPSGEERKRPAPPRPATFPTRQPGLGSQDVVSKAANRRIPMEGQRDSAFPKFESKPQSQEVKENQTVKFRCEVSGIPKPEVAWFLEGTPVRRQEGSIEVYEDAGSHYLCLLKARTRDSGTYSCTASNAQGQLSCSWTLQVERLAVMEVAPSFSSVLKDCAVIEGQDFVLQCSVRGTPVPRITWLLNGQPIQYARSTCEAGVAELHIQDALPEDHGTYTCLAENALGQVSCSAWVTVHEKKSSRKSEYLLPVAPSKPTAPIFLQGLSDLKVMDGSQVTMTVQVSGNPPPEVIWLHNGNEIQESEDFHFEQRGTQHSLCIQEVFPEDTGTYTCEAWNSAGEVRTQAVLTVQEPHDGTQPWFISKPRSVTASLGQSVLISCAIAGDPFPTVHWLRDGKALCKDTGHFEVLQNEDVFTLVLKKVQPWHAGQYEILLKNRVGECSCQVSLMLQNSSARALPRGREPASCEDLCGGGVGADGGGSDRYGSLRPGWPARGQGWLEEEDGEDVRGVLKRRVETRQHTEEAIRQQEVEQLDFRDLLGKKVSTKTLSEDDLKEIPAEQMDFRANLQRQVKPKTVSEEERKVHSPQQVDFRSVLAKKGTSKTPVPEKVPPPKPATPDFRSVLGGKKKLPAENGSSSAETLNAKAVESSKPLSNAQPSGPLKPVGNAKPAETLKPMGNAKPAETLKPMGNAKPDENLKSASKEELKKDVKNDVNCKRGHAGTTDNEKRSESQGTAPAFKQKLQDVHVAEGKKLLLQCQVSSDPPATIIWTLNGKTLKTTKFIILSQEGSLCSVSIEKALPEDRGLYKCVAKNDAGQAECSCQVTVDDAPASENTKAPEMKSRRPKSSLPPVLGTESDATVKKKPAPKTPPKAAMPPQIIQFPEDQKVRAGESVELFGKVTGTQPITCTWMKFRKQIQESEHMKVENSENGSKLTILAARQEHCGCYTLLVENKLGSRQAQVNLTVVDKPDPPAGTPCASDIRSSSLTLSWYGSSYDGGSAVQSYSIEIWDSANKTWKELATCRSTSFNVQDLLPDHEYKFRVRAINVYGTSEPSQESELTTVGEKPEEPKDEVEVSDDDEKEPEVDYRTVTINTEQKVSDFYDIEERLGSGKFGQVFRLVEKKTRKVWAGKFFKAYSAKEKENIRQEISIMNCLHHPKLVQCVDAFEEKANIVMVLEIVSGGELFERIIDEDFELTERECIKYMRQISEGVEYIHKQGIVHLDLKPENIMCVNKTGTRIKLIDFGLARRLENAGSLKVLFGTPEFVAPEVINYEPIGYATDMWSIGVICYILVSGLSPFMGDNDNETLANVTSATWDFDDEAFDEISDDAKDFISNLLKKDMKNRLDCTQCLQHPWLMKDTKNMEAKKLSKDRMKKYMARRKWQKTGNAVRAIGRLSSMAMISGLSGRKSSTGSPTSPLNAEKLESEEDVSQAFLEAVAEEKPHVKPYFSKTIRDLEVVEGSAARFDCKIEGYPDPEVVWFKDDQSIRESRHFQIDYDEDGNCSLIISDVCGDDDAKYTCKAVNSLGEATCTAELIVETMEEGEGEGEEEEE
Chain of High affinity nerve growth factor receptor (Homo sapiens) (P04629 33-796 limits assumed): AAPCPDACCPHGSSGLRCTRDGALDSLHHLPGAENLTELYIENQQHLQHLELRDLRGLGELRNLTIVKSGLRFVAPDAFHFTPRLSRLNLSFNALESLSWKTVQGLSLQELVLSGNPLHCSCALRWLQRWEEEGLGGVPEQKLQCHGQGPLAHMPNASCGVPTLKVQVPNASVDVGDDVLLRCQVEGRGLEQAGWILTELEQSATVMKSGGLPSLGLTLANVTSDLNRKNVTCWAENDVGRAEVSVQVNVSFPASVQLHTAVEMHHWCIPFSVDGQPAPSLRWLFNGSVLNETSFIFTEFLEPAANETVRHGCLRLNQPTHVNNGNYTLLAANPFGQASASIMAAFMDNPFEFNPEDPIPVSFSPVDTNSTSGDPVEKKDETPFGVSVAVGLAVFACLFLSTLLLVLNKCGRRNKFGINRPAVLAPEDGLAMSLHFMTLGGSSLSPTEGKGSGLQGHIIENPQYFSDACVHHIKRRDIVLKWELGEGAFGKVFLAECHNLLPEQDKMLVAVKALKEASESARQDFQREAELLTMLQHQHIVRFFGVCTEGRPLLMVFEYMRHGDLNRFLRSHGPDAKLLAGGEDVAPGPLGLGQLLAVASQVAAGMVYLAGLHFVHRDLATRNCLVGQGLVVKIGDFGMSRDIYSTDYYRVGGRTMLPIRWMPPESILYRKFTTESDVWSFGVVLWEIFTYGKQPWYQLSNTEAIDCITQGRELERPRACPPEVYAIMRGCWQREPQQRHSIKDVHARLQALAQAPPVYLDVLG
Chain of Ribosomal protein S6 kinase beta-1 (Homo sapiens) (P23443 whole entry, looked up): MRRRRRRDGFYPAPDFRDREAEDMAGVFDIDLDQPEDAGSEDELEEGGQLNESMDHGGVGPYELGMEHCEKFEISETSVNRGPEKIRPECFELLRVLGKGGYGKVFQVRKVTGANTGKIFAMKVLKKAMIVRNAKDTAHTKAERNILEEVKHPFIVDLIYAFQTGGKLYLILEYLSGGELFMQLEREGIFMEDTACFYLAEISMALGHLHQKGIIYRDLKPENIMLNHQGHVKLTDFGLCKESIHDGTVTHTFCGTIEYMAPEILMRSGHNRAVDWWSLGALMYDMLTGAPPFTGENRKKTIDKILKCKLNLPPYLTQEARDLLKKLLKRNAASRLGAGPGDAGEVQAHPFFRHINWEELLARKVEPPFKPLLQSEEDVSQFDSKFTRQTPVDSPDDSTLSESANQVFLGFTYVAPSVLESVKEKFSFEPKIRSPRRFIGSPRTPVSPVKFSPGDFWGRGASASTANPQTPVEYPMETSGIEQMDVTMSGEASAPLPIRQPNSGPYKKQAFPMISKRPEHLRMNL
Chain of Serine/threonine-protein kinase pim-2 (Homo sapiens) (Q9P1W9 whole entry, looked up): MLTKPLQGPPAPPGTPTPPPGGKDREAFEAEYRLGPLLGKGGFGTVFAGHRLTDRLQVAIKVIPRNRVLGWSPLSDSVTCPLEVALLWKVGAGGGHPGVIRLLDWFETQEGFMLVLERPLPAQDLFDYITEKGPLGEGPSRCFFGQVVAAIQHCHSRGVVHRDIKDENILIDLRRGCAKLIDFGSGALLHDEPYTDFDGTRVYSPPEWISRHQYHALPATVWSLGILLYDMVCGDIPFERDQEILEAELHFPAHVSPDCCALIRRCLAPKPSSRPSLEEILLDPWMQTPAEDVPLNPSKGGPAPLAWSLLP
Chain of Interleukin-1 receptor-associated kinase 1 (Homo sapiens) (P51617 whole entry, looked up): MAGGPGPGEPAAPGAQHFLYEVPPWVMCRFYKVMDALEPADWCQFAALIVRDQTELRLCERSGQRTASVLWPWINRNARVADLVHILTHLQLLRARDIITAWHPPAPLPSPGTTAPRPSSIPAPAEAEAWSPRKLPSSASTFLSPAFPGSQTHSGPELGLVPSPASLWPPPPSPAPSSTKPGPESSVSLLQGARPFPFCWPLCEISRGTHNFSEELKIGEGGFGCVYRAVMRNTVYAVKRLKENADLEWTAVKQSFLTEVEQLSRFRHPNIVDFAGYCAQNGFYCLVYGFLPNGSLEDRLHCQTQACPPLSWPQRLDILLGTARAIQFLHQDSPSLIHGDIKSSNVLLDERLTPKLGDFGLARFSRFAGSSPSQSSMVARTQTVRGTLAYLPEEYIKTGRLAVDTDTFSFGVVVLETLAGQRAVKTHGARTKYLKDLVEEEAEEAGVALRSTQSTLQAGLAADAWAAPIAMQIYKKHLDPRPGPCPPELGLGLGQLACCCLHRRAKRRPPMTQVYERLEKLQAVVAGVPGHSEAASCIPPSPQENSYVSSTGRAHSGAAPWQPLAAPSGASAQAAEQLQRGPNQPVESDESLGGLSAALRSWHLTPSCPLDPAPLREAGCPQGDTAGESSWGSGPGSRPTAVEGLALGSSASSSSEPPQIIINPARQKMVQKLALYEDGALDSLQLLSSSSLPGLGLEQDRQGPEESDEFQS

`Cc1ccc2cc(-c3n[nH]c4ccc(NC5CCNC5)cc34)[nH]c2c1` (stereo unspecified): the residual activity amounted to 105% in [1]; 0% in [2]; 98% in test [3]; 124% in [4]; 95% in test [5]; 56% in test [6]. Besides, the residual activity in test [8] is 10%; in test [9], 33%; in [10], 86%; in test [12] it was 23%; in [13] it was 85%. The results for the inhibition in test [7] and in [11] were 8% and 9%, respectively.
As to `Cc1ccc2cc(-c3n[nH]c4ccc(NC5CCN(Cc6ccccc6)CC5)cc34)[nH]c2c1`, the residual activity in [1] is 101%; in [2] it was 2%; in test [3], 103%; in test [4] it was 87%; in [5] it was 96%; in test [6] it was 47%. The residual activity in test [8] worked out at 28%; in test [9], 59%; in [10] it was 89%; in test [12] it was 6%; in test [13], 77%. The inhibition (usually the percentage by which the read-out fell short of the control) was determined as 5% in [7] and 14% in [11].
